Target: 5-hydroxytryptamine receptor 4 (Homo sapiens, UniProt Q13639)
Experiment: Concentration required to produce half-maximal response against 5-hydroxytryptamine receptor in the presence of 10 nM compound in isolated human atrial myocytes
Outline: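 Whole-cell patch clamp on enzymatically dissociated human atrial myocytes, room temperature (19–25 °C); Cs-based internal, pCa 8.5; I_Ca at 0 mV every 8 s, peak minus current at end of 400-ms pulse.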

Chain of 5-hydroxytryptamine receptor 4 (Q13639 whole entry): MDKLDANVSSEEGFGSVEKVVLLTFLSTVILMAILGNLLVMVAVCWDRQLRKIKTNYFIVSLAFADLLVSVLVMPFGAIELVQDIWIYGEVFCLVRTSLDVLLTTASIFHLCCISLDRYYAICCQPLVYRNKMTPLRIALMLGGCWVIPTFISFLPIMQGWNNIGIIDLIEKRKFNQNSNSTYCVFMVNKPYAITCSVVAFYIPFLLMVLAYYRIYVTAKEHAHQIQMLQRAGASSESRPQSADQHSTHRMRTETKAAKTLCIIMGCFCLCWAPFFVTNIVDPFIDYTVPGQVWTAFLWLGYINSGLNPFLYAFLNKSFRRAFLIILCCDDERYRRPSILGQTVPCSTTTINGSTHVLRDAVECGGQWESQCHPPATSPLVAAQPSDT

EC50: 66 nM
SMILES: COc1cc(N)c(Cl)cc1C(=O)OCCN1CCN(c2ncccn2)CC1 [4-Amino-5-chloro-2-methoxy-benzoic acid 2-(4-pyrimidin-2-yl-piperazin-1-yl)-ethyl ester]

Source: BindingDB's records for doi:10.1021/jm0009538 (Paris-Sud University, 2000)
